Measurements of several laboratories.
Each line is one published result; the experiments were not run side by side.
Target: Serine/threonine-protein kinase 17B (STK17B, Homo sapiens, UniProt O94768)
One construct used (O94768 1-372): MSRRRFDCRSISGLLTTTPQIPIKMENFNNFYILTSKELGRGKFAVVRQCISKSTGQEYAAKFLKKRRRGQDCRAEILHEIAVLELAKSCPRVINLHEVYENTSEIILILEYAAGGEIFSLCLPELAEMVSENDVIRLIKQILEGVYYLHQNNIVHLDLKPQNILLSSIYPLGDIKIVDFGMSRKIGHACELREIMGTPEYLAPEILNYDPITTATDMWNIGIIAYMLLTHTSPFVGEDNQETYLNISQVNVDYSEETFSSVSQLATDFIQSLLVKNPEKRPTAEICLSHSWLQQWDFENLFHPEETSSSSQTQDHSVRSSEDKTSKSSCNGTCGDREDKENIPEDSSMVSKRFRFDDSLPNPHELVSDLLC

Structure (SMILES) | test | setting | remaining binding
Cc1c(C(=O)O)cc(-c2ccc(C3CCNCC3)cc2)c2ccc(-c3ccc(C(F)(F)F)cc3)cc12 | cell-free assay, competition with immobilised ligand | 1 µM | 100%
O=C(Nc1c[nH]nc1C(=O)NC1CCNCC1)c1cc(F)cc(F)c1 | binding, competition with immobilised ligand | 1 µM | 100%
CCCCN(CCCC)C(=O)CN1C[C@H](c2cc(OC)c3c(c2)OCO3)[C@@H](C(=O)O)[C@@H]1CC(C)(C)CCC | cell-free assay, competition with immobilised ligand | 1 µM | 100%
COc1ncc2cc3ccccc3nc2c1C#N | cell-free assay, competition with immobilised ligand | 5 µM | 100%
C[C@H]1CCN(c2nccc(-c3cnn4ncccc34)n2)C1 | binding | 1 µM | 93%
CS(=O)(=O)c1cc(C2(NC(=O)c3cncc4c3cnn4-c3ccc(F)cc3)CC2)ccn1 | cell-free assay, competition with immobilised ligand | 1 µM | 83%
CN(C)c1nccc(-c2cnc3ncccn23)n1 | binding | 1 µM | 100%
O=C(c1ccc(Nc2ncc(Cl)c(-c3cc4ccccc4s3)n2)cc1)N1CCC(N2CCCC2)CC1 | binding, competition with immobilised ligand | 1 µM | 0%
CN(CCCC(F)(F)F)c1nccc(-c2cnn3ncccc23)n1 | binding | 1 µM | 100%
O=C(c1ccc(Nc2ncc(Cl)c(-c3ccc(Cl)s3)n2)cc1)N1CCC(N2CCCC2)CC1 | binding, competition with immobilised ligand | 1 µM | 2.7%
C[C@@H](c1ccc(-n2cnc3c(N)ncnc32)cc1)N1CCc2nn(C)c(Cc3ccccc3)c2C1=O | binding, competition with immobilised ligand | 0.1 µM | 100%
COc1cnc(Nc2cccc(S(N)(=O)=O)c2)nc1N1CCN(c2ccccc2)CC1 | binding, competition with immobilised ligand | 1 µM | 99%
C=CC(=O)N1CCC(C(=O)NCC(=O)N2CCN(c3nc(-c4cnc(N)nc4C(F)F)nc(N4CCOCC4)n3)CC2)CC1 | binding, competition with immobilised ligand | 1 µM | 97%
C[C@@H]1CN(c2cc(-c3nn(C)c4ccc(OC5(C)CC5)cc34)ncn2)C[C@H](C)O1 | cell-free assay, competition with immobilised ligand | 1 µM | 100%
N[C@H]1CCN(c2nccc(-c3cnn4ncccc34)n2)C1 | binding | 1 µM | 100%
O=C(NCc1ncc(C(F)(F)F)cc1Cl)c1ccc2c(c1)C1(CCS(=O)(=O)CC1)[C@H](C1CC1)N2S(=O)(=O)c1ccc(F)cc1 | cell-free assay, competition with immobilised ligand | 1 µM | 85%
CN(C)c1nccc(-c2cnn3ncccc23)n1 | binding | 1 µM | 100%
O=C(c1ccc(Nc2nccc(-c3cc4ccccc4s3)n2)cc1)N1CCC(N2CCCC2)CC1 | binding, competition with immobilised ligand | 1 µM | 0%
CN(c1nccc(-c2cnn3ncccc23)n1)C1CC1 | binding | 1 µM | 100%
CC(C)CC(=O)N1CCc2nc(-c3ccc(Br)cc3)nc(N(C)Cc3ccccc3)c2C1 | cell-free assay, competition with immobilised ligand | 0.1 µM | 91%
COc1ccnn2ncc(-c3ccnc(N(C)C)n3)c12 | binding | 1 µM | 100%
CN(C)C(=O)Cn1cc(-c2nc(C3(c4ccc(-c5cnc(N)nc5)cc4)CC3)no2)cn1 | cell-free assay, competition with immobilised ligand | 1 µM | 100%
